# According to the array DNA melting data of Ke et al. (doi:10.1101/2024.01.08.574731):
# Columns and labels:
# [1] = melting temperature; fluorescence melt of hairpins on a sequencing array, two-state fit, raised by 9.35 °C to match UV melts; conditions: sodium 0.088 M
# Summary of the method: (§1)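 To match UV melts, fitted temperatures were raised by 9.35 °C. These fits were bootstrapped two-state models that gave melting temperature and folding enthalpy, combined by inverse variance over four replicates. The input was normalised Cy3 fluorescence of library hairpins with annealed Cy3 and quencher oligos on a sequenced MiSeq flow cell, imaged in 50 mM Na-HEPES pH 8.0, 25 mM NaCl in 2.5 °C steps up to 60 °C.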
# [2] = folding enthalpy; higher = less favourable; fluorescence melt of hairpins on a sequencing array, two-state fit; conditions: sodium 0.088 M
# Summary of the method: as §1
Sequence,Tm [1],folding enthalpy [2]
GCAGAGCGAAAGCATTGC (((..((....))..))),49.9 °C,-17.3 kcal/mol
GCCGATCCGAAAGGAGGC (((..(((....)))))),52.7 °C,-36.8 kcal/mol
GGCATGCCGAAAGGCGCC (((..(((....)))))),57.5 °C,-16 kcal/mol
GCTTGGGGAAACCTGAGC (((..((....))..))),40 °C,-30.3 kcal/mol
GACGGTGGAAACATCGTC ((((.((....)).)))),53.7 °C,-43.6 kcal/mol
GCAAGGCGAAAGCTATGC (((..((....))..))),42.4 °C,-20.8 kcal/mol
GATCCGGATTCGGATC ((((((....)))))),59.1 °C,-35.7 kcal/mol
GGCGATCGAAAGATGGCC (((.(((....))).))),57.6 °C,-47.6 kcal/mol
GGATGGGCGAAAGCCTCC (((..(((....)))))),36.9 °C,-11.3 kcal/mol
CGGTTGAAAAACCG (((((....))))),56.2 °C,-29.6 kcal/mol
GCTATCGCGAAAGCGAGC (((..(((....)))))),39.2 °C,-10.3 kcal/mol
CGGGCGGAAACGCGTCCG ((((((....)))..))),53 °C,-23.9 kcal/mol
GCTTCGCGAAAGCAATGC ((.(.((....)).).)),33.2 °C,-16.4 kcal/mol
GTCACGGAAACGTGAC ((((((....)))))),69.2 °C,-34.4 kcal/mol
GGACACGAAAGTGCATCC ((((((....)))..))),32.7 °C,-11.8 kcal/mol
GATCTGCTATCAGATC ((((((....)))))),49.6 °C,-35.3 kcal/mol
GAAGGCGAAAGCCGCTTC ((((((....)))..))),56.2 °C,-13.6 kcal/mol
GATCCATGACTGGATC ((((((....)))))),48.6 °C,-35.5 kcal/mol
GGATTCGGAAACGAGTCC (((.(((....))).))),51.1 °C,-35.7 kcal/mol
GTAGCCGGAAACGACTAC ((((.((....)).)))),46.6 °C,-34.4 kcal/mol
GAATGCGAAAGCACTTTC ((((((....)))..))),28.9 °C,-10.4 kcal/mol
GCGGTGCGAAAGCAATGC ((..(((....)))..)),59 °C,-29.2 kcal/mol
GATAGCGAAAGCTGATC ((((((....))).))),38.9 °C,-13.2 kcal/mol

Sequence,Tm [1],folding enthalpy [2]
GGGTCTGCGAAAGCACCC (((..(((....)))))),44.2 °C,-17.5 kcal/mol
GCGGGGTCCGC ((((...)))),55.5 °C,-28.7 kcal/mol
GATCCAGGTTGGATC ((((((...)))))),50.7 °C,-41.9 kcal/mol
GTTTTGGGAAACTAAGAC ((.((.(....).)).)),29 °C,-9.09 kcal/mol
GTATGCGAAAGCAGTTAC ((((((....)))..))),28.2 °C,-10.1 kcal/mol
CGGACGGAAACGTGCCG ((((((....))).))),48.4 °C,-18.7 kcal/mol
GACGTCCCGAAAGGGGTC (((..(((....)))))),39.9 °C,-10.9 kcal/mol
GCATCCGAAAGGACGTGC ((((((....)))..))),38.3 °C,-19.4 kcal/mol
GCAATCTCGAAAGAGTGC (((..(((....)))))),43.2 °C,-24.5 kcal/mol
GGTGCGGGAAACCGCGTC (..((((....))))..),44.1 °C,-11.5 kcal/mol
GGTCCGGGAAACCGGATC (.(((((....))))).),58.9 °C,-24 kcal/mol
GTGTGGGGAAACCCACAC (((((((....))))))),69 °C,-32.3 kcal/mol
GGTATCCCGAAAGGGACC (((..(((....)))))),34.8 °C,-9.73 kcal/mol
GGCAATGGAAACGTTGCC (((((.(....).))))),54.5 °C,-56.8 kcal/mol
GGGTGTGGAAACACGCTC (.(.(((....))).).),56.7 °C,-17.8 kcal/mol
GACACTGGAAACAGCGTC (((.(((....))).))),46.4 °C,-35.2 kcal/mol
GGTGGCACGAAAGTGACC (((..(((....)))))),45.6 °C,-15.5 kcal/mol
GGCTTACGAAAGTATGCC (((.(((....))).))),56.8 °C,-45.2 kcal/mol
GCCTAGGGAAACTTGGGC (((.(.(....).).))),36.7 °C,-28.3 kcal/mol
GCCTTCGAAAGAATGGC ((((((....))).))),49 °C,-27.2 kcal/mol
GATCACTCACGTGATC ((((((....)))))),55.8 °C,-41.5 kcal/mol
GCTGACGGAAACACCAGC ((((..(....)..)))),33.3 °C,-13.1 kcal/mol
GCAACCCGAAAGGGTGC (((.(((....)))))),64.1 °C,-19.1 kcal/mol
